Assay results taken from ChEMBL document CHEMBL1140307, “Design and synthesis of alpha-aryloxyphenylacetic acid derivatives: a novel class of PPARalpha/gamma dual agonists with potent antihyperglycemic and lipid modulating activity” (J Med Chem, 2005).

What was measured:
[1] = biological target: T1, Peroxisome proliferator-activated receptor alpha (Homo sapiens, UniProt Q07869); experiment: In vitro binding affinity for human PPAR alpha
T1 sequence (Q07869 whole entry): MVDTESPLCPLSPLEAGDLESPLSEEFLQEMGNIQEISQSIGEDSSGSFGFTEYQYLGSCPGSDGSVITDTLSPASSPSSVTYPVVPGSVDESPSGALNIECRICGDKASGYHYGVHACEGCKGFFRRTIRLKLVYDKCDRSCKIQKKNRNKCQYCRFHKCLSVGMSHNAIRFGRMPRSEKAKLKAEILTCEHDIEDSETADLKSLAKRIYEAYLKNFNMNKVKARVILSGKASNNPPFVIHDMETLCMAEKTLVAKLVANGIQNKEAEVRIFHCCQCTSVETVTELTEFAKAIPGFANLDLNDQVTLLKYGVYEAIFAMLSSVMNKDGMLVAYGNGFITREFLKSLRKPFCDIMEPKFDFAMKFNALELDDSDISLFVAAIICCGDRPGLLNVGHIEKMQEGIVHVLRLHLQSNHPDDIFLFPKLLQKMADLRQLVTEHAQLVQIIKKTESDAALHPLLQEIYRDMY

[2] = biological target: T2, Peroxisome proliferator-activated receptor gamma (Homo sapiens, UniProt P37231); experiment: In vitro binding affinity for human PPAR gamma
T2 sequence (P37231 whole entry): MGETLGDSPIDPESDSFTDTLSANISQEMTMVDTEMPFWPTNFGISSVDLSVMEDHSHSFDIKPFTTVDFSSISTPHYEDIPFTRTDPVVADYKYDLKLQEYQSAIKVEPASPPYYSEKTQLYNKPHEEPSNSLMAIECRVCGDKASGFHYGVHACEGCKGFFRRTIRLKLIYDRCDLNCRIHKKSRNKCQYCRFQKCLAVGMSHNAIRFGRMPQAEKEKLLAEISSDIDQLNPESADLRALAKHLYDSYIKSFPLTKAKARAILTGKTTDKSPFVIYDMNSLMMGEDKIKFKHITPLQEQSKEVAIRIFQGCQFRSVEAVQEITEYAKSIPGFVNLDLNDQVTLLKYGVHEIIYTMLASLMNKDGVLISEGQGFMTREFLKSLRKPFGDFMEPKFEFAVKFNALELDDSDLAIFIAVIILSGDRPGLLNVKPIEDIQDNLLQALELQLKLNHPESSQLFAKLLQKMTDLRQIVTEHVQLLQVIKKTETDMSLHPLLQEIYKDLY

[3] = test system: Cricetinae gen. sp.; experiment: Percentage change in the serum triglyceride upon administration of compound (100 mpk) in hamster; format: functional
Procedure, shortened: (§1)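 Male Golden Syrian hamsters were fed normal rodent chow and dosed orally once daily with compound. Serum total cholesterol and triglyceride were measured and expressed as percent change versus vehicle controls.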

[4] = test system: Cricetinae gen. sp.; experiment: Effect (100 mpk) on serum cholesterol in hamster; format: functional
Procedure, shortened: (§2)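 Male Golden Syrian hamsters on normal rodent chow, dosed orally with test compound (9 days per table legend). Serum total cholesterol and triglyceride were measured in mg/dL. Values are group means, expressed as % change versus the vehicle-treated control group.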

[5] = species on record: Mesocricetus auratus; experiment: Effect (100 mpk) on serum triglyceride in Golden Syrian hamster
[6] = test system: Cricetinae gen. sp.; experiment: Percentage change in the serum cholesterol upon administration of compound (100 mpk) in hamster; format: functional; procedure, shortened: as §1
[7] = test system: Canis familiaris; experiment: Percentage change in the serum cholesterol upon administration of compound (20 mpk) in dogs; format: functional, Canis lupus familiaris
Procedure, shortened: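 Male Beagle dogs were housed individually on a cholesterol-free chow diet, five per group. Baseline serum cholesterol was taken from weekly jugular bleeds before the study. Compound suspended in 0.5% methylcellulose was gavaged daily for 2 weeks. Serum cholesterol was measured during and after dosing and reported as mean percent change (n = 5).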

[8] = test system: Canis familiaris; experiment: Percentage change in the serum cholesterol upon administration of compound (100 mpk) in dogs
[9] = biological target: T1, Peroxisome proliferator-activated receptor alpha; experiment: Agonist response against human PPAR alpha in transactivation assay
[10] = biological target: T2, Peroxisome proliferator-activated receptor gamma; experiment: Agonist response against human PPAR gamma in transactivation assay; format: functional
[11] = test system: Rattus norvegicus; experiment: Effect (150 mg/kg) on PPAR gamma- mediated effects measured as change in liver weight in rats; format: functional
Procedure, shortened: (§3)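 Male Sprague-Dawley rats (about 200 g, n = 6) were fed rodent chow and gavaged once daily for 2 weeks with compound in 0.5% methylcellulose. Body weight was recorded on days 1, 4, 6, 8, 11 and 14. Rats were euthanized with CO2 24 h after the last dose, and BAT, heart and liver were weighed. Blood was taken by heart puncture for hematocrit. Results are mean ± SD versus vehicle.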

[12] = Area under concentration time curve of compound when administered perorally at a dose of 2 mg/kg to dogs; format: ADME, organism-based, Canis lupus familiaris; design: dose 2 mg/kg, route oral; details: dog, in vivo, po
Procedure, shortened: (§4)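 Male Sprague-Dawley rats (n = 3) and male adult Beagle dogs (n = 4) were fasted overnight. They received either a 2 mg/kg oral gavage dose or a 0.5 mg/kg IV bolus. Blood was drawn into heparin tubes from a femoral arterial cannula (rat) or the jugular vein (dog) at set time points. Plasma was acidified with 0.5 M formate pH 3.0, stored at -70 °C and quantified by LC-MS/MS.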

[13] = Oral bioavailability in dog; format: ADME, organism-based, Canis lupus familiaris; details: in vivo; procedure, shortened: as §4
[14] = Oral bioavailability in rat; format: ADME, organism-based; details: in vivo; procedure, shortened: as §4
[15] = Half life when administered intravenously at a dose of 0.5 mg/kg to dogs; format: ADME, organism-based, Canis lupus familiaris; design: dose 0.5 mg/kg, route intravenous; details: dog, in vivo, iv; procedure, shortened: as §4
[16] = test system: Canis familiaris; experiment: Percentage change in the serum cholesterol upon administration of compound (10 mpk) in dogs
[17] = test system: Rattus norvegicus; experiment: Effect (150 mg/kg) on PPAR gamma- mediated effects measured as change in brown adipose tissue weight in rats; format: functional; procedure, shortened: as §3
[18] = test system: Cricetinae gen. sp.; experiment: Effect (10 mpk) on serum cholesterol in hamster; format: functional; procedure, shortened: as §2
[19] = test system: Cricetinae gen. sp.; experiment: Percentage change in the serum cholesterol upon administration of compound (10 mpk) in hamster; format: functional; procedure, shortened: as §1
[20] = Half life when administered intravenously at a dose of 0.5 mg/kg to rats; format: ADME, organism-based; design: dose 0.5 mg/kg, route intravenous; details: rat, in vivo, iv; procedure, shortened: as §4
[21] = Area under concentration time curve of compound when administered perorally at a dose of 2 mg/kg to rats; format: ADME, organism-based; design: dose 2 mg/kg, route oral; details: rat, in vivo, po; procedure, shortened: as §4
[22] = test system: Cricetinae gen. sp.; experiment: Percentage change in the serum triglyceride upon administration of compound (10 mpk) in hamster; format: functional; procedure, shortened: as §1
[23] = species on record: Mesocricetus auratus; experiment: Effect (10 mpk) on serum triglyceride in hamster
[24] = test system: Rattus norvegicus; experiment: Effect (150 mg/kg) on PPAR gamma- mediated effects measured as change in hematocrit weight in rats; format: functional; procedure, shortened: as §3
[25] = test system: Rattus norvegicus; experiment: Effect (150 mg/kg) on PPAR gamma- mediated effects measured as change in body weight in rats; format: functional; procedure, shortened: as §3
[26] = test system: Rattus norvegicus; experiment: Effect (150 mg/kg) on PPAR gamma- mediated effects measured as change in heart weight in rats; format: functional; procedure, shortened: as §3

IC50 [1]	IC50 [2]	EC50 [9]	EC50 [10]	Compound	further results
6120 nM	> 50000 nM	–	–	CCC(=O)c1cc(C(C)CC)c(OC(C(=O)O)c2ccccc2)c(C(C)CC)c1 (stereo not given)	–
–	–	–	–	CC(C)OC(=O)C(C)(C)Oc1ccc(C(=O)c2ccc(Cl)cc2)cc1 [FENOFIBRATE]	Change [3]: -26%; Cholesterol level [4]: 91 mg/dL; Triglyceride level [5]: 244 mg/dL; Change [6]: -29%; Change [7]: -4.7%; Change [8]: -23.5%
100 nM	110 nM	310 nM	140 nM	CCCc1cc2c(oc(=O)n2CC(F)(F)F)c(CCC)c1O[C@H](C(=O)O)c1ccc(C(C)C)cc1	–
260 nM	220 nM	–	–	CCCc1cc2c(oc(=O)n2CC)c(CCC)c1O[C@H](C(=O)O)c1ccc(Cl)cc1	–
150 nM	87 nM	–	120 nM	CCCc1cc2c(oc(=O)n2CCC)c(CCC)c1O[C@H](C(=O)O)c1ccc(C(C)C)cc1	–
64 nM	210 nM	76 nM	480 nM	CCCc1cc(C(=O)CC)cc(CCC)c1O[C@H](C(=O)O)c1ccc(CC)cc1	–
160 nM	3160 nM	250 nM	–	CCCc1cc(C(=O)C(C)C)cc(CCC)c1OC(C(=O)O)c1ccccc1 (stereo not given)	–
1410 nM	520 nM	–	360 nM	CCCc1c(O[C@H](C(=O)O)c2ccc(C(C)C)cc2)c(Cl)cc2c1oc(=O)n2CC	–
3000 nM	> 50000 nM	–	–	CCC(=O)c1cc(C)c(OC(C(=O)O)c2ccccc2)c(C)c1 (stereo not given)	–
> 15000 nM	> 50000 nM	–	–	CCCc1cc(C(=O)CC)cc(CCC)c1CC(C(=O)O)c1ccc(C(C)C)cc1 (stereo not given)	–
393 nM	85 nM	–	640 nM	CCCc1cc2c(oc(=O)n2C)c(CCC)c1O[C@H](C(=O)O)c1ccc(C(C)C)cc1	–
130 nM	2700 nM	160 nM	–	CCCc1cc(C(=O)C(C)(C)C)cc(CCC)c1OC(C(=O)O)c1ccccc1 (stereo not given)	–
43 nM	200 nM	110 nM	–	CCCc1cc(C(=O)CC)cc(CCC)c1O[C@H](C(=O)O)c1ccc(OC(C)C)cc1	–
1600 nM	> 50000 nM	–	–	CCC(=O)c1cc(Cl)c(OC(C(=O)O)c2ccccc2)c(Cl)c1 (stereo not given)	–
160 nM	260 nM	160 nM	197 nM	CCCc1cc(C(=O)CC)cc(C)c1OC(C(=O)O)c1ccc(C(C)C)cc1 (stereo not given)	–

Compound	IC50 [1]	IC50 [2]	EC50 [9]	EC50 [10]	further results
CCCc1cc2c(=O)n(C)oc2c(CCC)c1O[C@H](C(=O)O)c1ccc(C(C)C)cc1	74 nM	–	670 nM	390 nM	Liver weight [11]: 20.3 g; AUC [12]: 26.9 µM·h; bioavailability [13]: 73%; bioavailability [14]: 73%; half-life [15]: 1.6 h; Change [16]: -17.3%; BAT [17]: 0.24 g; Cholesterol level [18]: 106 mg/dL; Change [19]: -17%; half-life [20]: 7.2 h; AUC [21]: 67.5 µM·h; Change [22]: -9%; Triglyceride level [23]: 303 mg/dL; Hematocrit [24]: 45.7%; Body weight [25]: 278 g; Heart weight [26]: 1.14 g
